Data as given in ChEMBL document CHEMBL3808334, “Synthesis and in vitro evaluation of novel triazine analogues as anticancer agents and their interaction studies with bovine serum albumin” (Eur J Med Chem, 2016).

What was measured:
Assay type in all cases: functional
ACHN = assay: Growth inhibition of human ACHN cells assessed as cell growth at 10^-4 M incubated for 48 hrs by sulforhodamine B assay; conditions: read-out: Activity
In short: (§1)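 Five-dose assay: five concentrations from 10-fold or ½-log serial dilutions. Cells are plated at 5,000–40,000 per well according to doubling time, grown 24 h, then exposed 48 h at 37 °C, 5% CO₂. Fixed with cold 50% TCA (final addition) for 60 min at 4 °C and stained with 0.4% SRB in 1% acetic acid. Bound dye is solubilized in 10 mM Tris base and read at 515 nm. GI₅₀ is where [(Ti−Tz)/(C−Tz)]×100 = 50, with a time-zero plate as Tz.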

SN12C [1] = assay: Growth inhibition of human SN12C cells assessed as cell growth at 10^-4 M incubated for 48 hrs by sulforhodamine B assay; conditions: read-out: Activity
[2] = Growth inhibition of human UO31 cells assessed as cell growth at 10^-4 M incubated for 48 hrs by sulforhodamine B assay; conditions: UO-31, 48 h, read-out: Activity
[3] = Growth inhibition of human RXF393 cells incubated for 48 hrs by sulforhodamine B assay; conditions: RXF 393, 48 h
In short: (§2)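 Cells were plated at 5,000–40,000 per well according to doubling time and preincubated 24 h at 37 °C in 5% CO2; time-zero plates were then TCA-fixed. Five concentrations (10-fold or ½-log dilutions, DMSO stock) were incubated 48 h. Cells were TCA-fixed, stained with 0.4% SRB and read at 515 nm. GI50 was taken where [(Ti−Tz)/(C−Tz)]×100 = 50.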

[4] = Growth inhibition of human PC3 cells incubated for 48 hrs by sulforhodamine B assay; conditions: PC-3, 48 h; in short: as §2
MDA-MB-231 = assay: Growth inhibition of human MDA-MB-231 cells incubated for 48 hrs by sulforhodamine B assay; conditions: MDA-MB-231, 48 h; in short: as §2
[5] = Growth inhibition of human SKOV3 cells assessed as cell growth at 10^-8 M incubated for 48 hrs by sulforhodamine B assay; conditions: SK-OV-3, 48 h, read-out: Activity
[6] = Growth inhibition of human Caki1 cells assessed as cell growth at 10^-8 M incubated for 48 hrs by sulforhodamine B assay; conditions: CAKI-1, 48 h, read-out: Activity
In short: (§3)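 Cells seeded at 5,000–40,000/well according to doubling time and preincubated 24 h at 37 °C, 5% CO2. Time-zero plates were TCA-fixed. DMSO concentrate was diluted in medium with 50 µg/ml gentamicin to give five concentrations (10-fold or ½ log steps), then exposed 48 h. Cells were TCA-fixed, stained with 0.4% SRB and read at 515 nm. Percent growth was taken against time-zero and control; GI50, TGI and LC50 derived.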

[7] = Growth inhibition of human RPMI8226 cells assessed as cell growth at 10^-4 M incubated for 48 hrs by sulforhodamine B assay; conditions: RPMI-8226, 48 h, read-out: Activity
Malme-3M = assay: Growth inhibition of human MALME-3M cells assessed as cell growth at 10^-7 M incubated for 48 hrs by sulforhodamine B assay; conditions: read-out: Activity
U-251 = assay: Growth inhibition of human U251 cells assessed as cell growth at 10^-4 M incubated for 48 hrs by sulforhodamine B assay; conditions: U-251, 48 h, read-out: Activity
[8] = Growth inhibition of human LOXIMVI cells assessed as cell growth at 10^-4 M incubated for 48 hrs by sulforhodamine B assay; conditions: LOX IMVI, read-out: Activity
[9] = Growth inhibition of human SKOV3 cells assessed as cell growth at 10^-4 M incubated for 48 hrs by sulforhodamine B assay; conditions: SK-OV-3, 48 h, read-out: Activity
NCI/ADR-RES = assay: Growth inhibition of human NCI/ADR-RES cells assessed as cell growth at 10^-7 M incubated for 48 hrs by sulforhodamine B assay; conditions: read-out: Activity
[10] = Growth inhibition of human TK10 cells assessed as cell growth at 10 uM incubated for 48 hrs by sulforhodamine B assay; conditions: TK-10, 48 h, read-out: Activity
[11] = Growth inhibition of human UO31 cells assessed as cell growth at 10 uM incubated for 48 hrs by sulforhodamine B assay; conditions: UO-31, 48 h, read-out: Activity
A549 = assay: Growth inhibition of human A549/ATCC cells assessed as cell growth at 10^-6 M incubated for 48 hrs by sulforhodamine B assay; conditions: A549, 48 h, read-out: Activity; in short: as §1
NCI-H460 = assay: Growth inhibition of human NCI-H460 cells assessed as cell growth at 10^-6 M incubated for 48 hrs by sulforhodamine B assay; conditions: NCI-H460, 48 h, read-out: Activity
[12] = Growth inhibition of human COLO205 cells assessed as cell growth at 10^-6 M incubated for 48 hrs by sulforhodamine B assay; conditions: COLO 205, 48 h, read-out: Activity; in short: as §3
[13] = Growth inhibition of human OVCAR8 cells assessed as cell growth at 10^-6 M incubated for 48 hrs by sulforhodamine B assay; conditions: OVCAR-8, 48 h, read-out: Activity
SN12C [14] = assay: Growth inhibition of human SN12C cells assessed as cell growth at 10^-6 M incubated for 48 hrs by sulforhodamine B assay; conditions: read-out: Activity
MDA-MB-468 [15] = assay: Growth inhibition of human MDA-MB-468 cells assessed as cell growth at 10^-6 M incubated for 48 hrs by sulforhodamine B assay; conditions: MDA-MB-468, 48 h, read-out: Activity
[16] = Growth inhibition of human OVCAR3 cells assessed as cell growth at 10^-5 M incubated for 48 hrs by sulforhodamine B assay; conditions: OVCAR-3, 48 h, read-out: Activity
NCI-H226 = assay: Growth inhibition of human NCI-H226 cells assessed as cell growth at 10 uM incubated for 48 hrs by sulforhodamine B assay; conditions: NCI-H226, 48 h, read-out: Activity
T47D = assay: Growth inhibition of human T47D cells incubated for 48 hrs by sulforhodamine B assay; in short: as §2
MDA-MB-468 [17] = assay: Growth inhibition of human MDA-MB-468 cells incubated for 48 hrs by sulforhodamine B assay; conditions: MDA-MB-468, 48 h; in short: as §2
[18] = Growth inhibition of human ovarian cancer cells incubated for 48 hrs by sulforhodamine B assay; conditions: Cancer cell lines
[19] = read-out: LC50 (the source's name)
[20] = read-out: pLC50 (the source's name) (converted)

SMILES: c1ccc(-c2nc(Nc3ccc(-c4nc5ccccc5[nH]4)cc3)nc(N3CCOCC3)n2)cc1
- growth at 100 µM (ACHN): -70%
- growth at 100 µM (SN12C [1]): -59%
- growth at 100 µM [2]: -76%
- GI50 ([3]; read-out: GI50): 0.501 µM
- CC50 [3, 19]: 7.24 µM
- TGI ([3]; read-out: TGI): 2.12 µM
- GI50 ([3]; read-out: pGI50 (converted)): 0.501 µM
- CC50 [3, 20]: 7.24 µM
- TGI ([3]; read-out: pTGI (converted)): 2.14 µM
- GI50 ([4]; read-out: GI50): 1.8 µM
- CC50 [4, 19]: 7.37 µM
- TGI ([4]; read-out: TGI): 3.64 µM
- GI50 ([4]; read-out: pGI50 (converted)): 1.82 µM
- CC50 [4, 20]: 7.41 µM
- TGI ([4]; read-out: pTGI (converted)): 3.63 µM
- GI50 (MDA-MB-231; read-out: GI50): 1.29 µM
- CC50 (MDA-MB-231; [19]): 9.4 µM
- TGI (MDA-MB-231; read-out: TGI): 3.48 µM
- GI50 (MDA-MB-231; read-out: pGI50 (converted)): 1.29 µM
- CC50 (MDA-MB-231; [20]): 9.33 µM
- TGI (MDA-MB-231; read-out: pTGI (converted)): 3.47 µM
- growth at 0.01 µM [5]: 95%
- growth at 0.01 µM [6]: 91%
- growth at 100 µM [7]: -37%
- growth at 0.1 µM (Malme-3M): 131%
- growth at 100 µM (U-251): -69%
- growth at 100 µM [8]: -45%
- growth at 100 µM [9]: -100%
- growth at 0.1 µM (NCI/ADR-RES): 95%
- growth at 10 µM [10]: -58.1%
- growth at 10 µM [11]: -60.6%
- growth at 1 µM (A549): 96%
- growth at 1 µM (NCI-H460): 45%
- growth at 1 µM [12]: 72%
- growth at 1 µM [13]: 89%
- growth at 1 µM (SN12C [14]): 85%
- growth at 1 µM (MDA-MB-468 [15]): 102%
- growth at 10 µM [16]: -90%
- growth at 10 µM (NCI-H226): -19.3%
- GI50 (T47D; read-out: GI50): 1.62 µM
- CC50 (T47D; [19]): 9.02 µM
- TGI (T47D; read-out: TGI): 3.82 µM
- GI50 (T47D; read-out: pGI50 (converted)): 1.62 µM
- CC50 (T47D; [20]): 9.12 µM
- TGI (T47D; read-out: pTGI (converted)): 3.8 µM
- GI50 (MDA-MB-468 [17]; read-out: GI50): 2.13 µM
- CC50 (MDA-MB-468 [17]; [19]): 9.03 µM
- TGI (MDA-MB-468 [17]; read-out: TGI): 4.39 µM
- GI50 (MDA-MB-468 [17]; read-out: pGI50 (converted)): 2.14 µM
- CC50 (MDA-MB-468 [17]; [20]): 9.12 µM
- TGI (MDA-MB-468 [17]; read-out: pTGI (converted)): 4.37 µM
- GI50 [18]: 1.85 µM
- TGI [18]: 3.88 µM
- CC50 [18, 19]: 6.84 µM
